Test results as given in article PMC4823774 (Bioorganic & medicinal chemistry letters, 2016).
pEC50: −log10 of the molar value.

What was measured:
human mGlu1 = human mGlu1 (Homo sapiens, UniProt Q13255); assay: Calcium mobilization mGlu1 PAM assay; assay type: cell-based
Outline: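 Tetracycline-inducible human mGlu1 T-REx-293 cells, induced overnight at 80,000 cells/well with 50 ng/mL tetracycline. Loaded with 1.15 μM Fluo-4 AM in HBSS/20 mM HEPES/2.5 mM probenecid, 45 min, 37 °C. Half-log dilutions or DMSO preincubated 2.5 min, then EC20 glutamate for 1 min. ECmax glutamate on vehicle wells. Peak minus pre-agonist basal fluorescence; concentration-response curve fitting.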

CNS penetration = conditions: in vivo
[1] = Human liver microsome stability and intrinsic clearance; assay type: in vitro ADME; conditions: for stability in human liver microsomes: in words
[2] = Rat liver microsome stability and intrinsic clearance; assay type: in vitro ADME; conditions: for stability in rat liver microsomes: in words
[3] = Rat brain homogenate binding; assay type: in vitro ADME
Human plasma stability = assay type: in vitro ADME
Rat plasma stability = assay type: in vitro ADME
CYP = CYP profile; assay type: in vitro ADME
[4] = Clearance in in vitro DMPK assays, species not stated; assay type: in vitro ADME

Sequence of human mGlu1 (Q13255 19-1194): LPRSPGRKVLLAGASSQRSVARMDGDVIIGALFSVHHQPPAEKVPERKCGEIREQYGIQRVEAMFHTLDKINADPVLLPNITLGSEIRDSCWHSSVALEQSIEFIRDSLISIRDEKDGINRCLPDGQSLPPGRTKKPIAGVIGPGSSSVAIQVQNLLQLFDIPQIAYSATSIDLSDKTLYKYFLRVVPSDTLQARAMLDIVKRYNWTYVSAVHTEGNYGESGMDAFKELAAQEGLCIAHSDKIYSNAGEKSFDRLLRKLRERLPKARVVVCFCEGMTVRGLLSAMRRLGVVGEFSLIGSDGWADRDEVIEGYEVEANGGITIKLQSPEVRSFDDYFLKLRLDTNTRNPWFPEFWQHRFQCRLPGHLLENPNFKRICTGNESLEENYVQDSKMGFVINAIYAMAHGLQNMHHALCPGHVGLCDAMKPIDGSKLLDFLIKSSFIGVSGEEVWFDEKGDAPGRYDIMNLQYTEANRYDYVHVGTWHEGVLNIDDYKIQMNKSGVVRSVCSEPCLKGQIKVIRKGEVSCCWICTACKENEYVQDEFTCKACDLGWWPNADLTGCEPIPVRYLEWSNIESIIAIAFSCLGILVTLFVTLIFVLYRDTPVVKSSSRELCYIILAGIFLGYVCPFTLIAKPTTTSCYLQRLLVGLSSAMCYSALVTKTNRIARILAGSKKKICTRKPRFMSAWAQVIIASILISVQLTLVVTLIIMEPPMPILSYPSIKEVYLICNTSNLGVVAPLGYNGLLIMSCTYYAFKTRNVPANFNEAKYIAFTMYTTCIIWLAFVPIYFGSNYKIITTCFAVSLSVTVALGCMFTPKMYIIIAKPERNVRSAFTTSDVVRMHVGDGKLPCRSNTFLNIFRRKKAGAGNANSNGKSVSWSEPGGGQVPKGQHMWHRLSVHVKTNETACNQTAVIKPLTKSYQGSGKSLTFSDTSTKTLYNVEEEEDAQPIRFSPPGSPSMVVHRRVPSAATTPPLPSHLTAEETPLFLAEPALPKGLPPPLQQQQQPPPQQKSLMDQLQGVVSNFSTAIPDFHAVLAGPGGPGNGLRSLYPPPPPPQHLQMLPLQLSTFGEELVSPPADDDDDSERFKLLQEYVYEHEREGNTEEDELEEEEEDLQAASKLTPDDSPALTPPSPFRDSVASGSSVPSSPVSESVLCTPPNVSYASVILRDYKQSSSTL

## Cc1ccoc1C(=O)Nc1ccc(N2C(=O)[C@H]3CCCC[C@H]3C2=O)c(Cl)c1 [20a]
Human mGlu1
  mGlu1 PAM activity (in words): inactive

## Cc1ccoc1C(=O)Nc1ccc(N2C(=O)[C@@H]3CCCC[C@H]3C2=O)c(Cl)c1 [20b]
Human mGlu1
  mGlu1 PAM activity (in words): inactive

## Cc1ccoc1C(=O)Nc1ccc(NC(=O)c2ccccc2C(=O)O)c(Cl)c1 [20c]
CNS penetration
  CNS penetration (in words): not CNS penetrant

## Cc1ccoc1C(=O)Nc1ccc(N2Cc3ccccc3C2=O)c(Cl)c1 [20e]
Human mGlu1
  mGlu1 PAM activity (in words): active
[1]
  stability in human liver microsomes: complete stability
[2]
  stability in rat liver microsomes: complete stability

## Cc1ccoc1C(=O)Nc1ccc(N2Cc3ccccc3C2)c(Cl)c1 [20f]
Human mGlu1
  mGlu1 PAM activity (in words): active

## Cc1ccoc1C(=O)Nc1ccc(N2C(=O)Cc3ccccc32)c(Cl)c1 [20g]
Human mGlu1
  mGlu1 PAM activity (in words): inactive

## Cc1ccoc1C(=O)Nc1ccc(N2CCc3ccccc32)c(Cl)c1 [20h]
Human mGlu1
  mGlu1 PAM activity (in words): active

## Cc1ccoc1C(=O)Nc1ccc(N2Cc3c(Cl)cccc3C2=O)c(Cl)c1 [21a, N-(3-chloro-4-(4-chloro-1-oxoisoindolin-2-yl)phenyl)-3-methylfuran-2-carboxamide]
Human mGlu1; calcium mobilization, n=3 in triplicate, tables
  mGlu1 pEC50 (±SEM): 6.75±0.07
[1]
  stability in human liver microsomes: hydrolytically stable
[1]; liver microsomes
  CLhep predicted: 8.53 mL/min/kg
[2]
  stability in rat liver microsomes: hydrolytically stable
[2]; liver microsomes
  CLhep predicted: 54.1 mL/min/kg
In vivo rat PK
  CLp: 11.1 mL/min/kg
[3]
  brain homogenate binding: > 99%

## Cc1ccoc1C(=O)Nc1ccc(N2Cc3c(Cl)cccc3C2=O)cc1F [22h]
Human mGlu1
  pEC50: ~6.00

## Cc1cccnc1C(=O)Nc1ccc(N2Cc3c(Cl)cccc3C2=O)c(Cl)c1 [22k]
Human mGlu1
  pEC50: ~6.00

## Cc1ccoc1C(=O)Nc1ccc(N2C(=O)Cc3ccccc3C2=O)c(Cl)c1 [compound 17]
Human plasma stability
  stability in human plasma: unstable
Rat plasma stability
  stability in rat plasma: unstable
CYP
  CYP profile (in words): clean CYP profile

## Cc1ccoc1C(=O)Nc1ccc(N2C(=O)CCc3ccccc32)c(Cl)c1 [compound 19]
[4]
  clearance (in words): supprahepatic
Human plasma stability
  stability in human plasma: stable
Rat plasma stability
  stability in rat plasma: stable
